In ChEMBL document CHEMBL4052634, “Covalent inhibitors of LgtC: A blueprint for the discovery of non-substrate-like inhibitors for bacterial glycosyltransferases” (Bioorg Med Chem, 2017):
The source made the active and inactive calls.

Legend:
[1] = test system: Neisseria meningitidis; experiment: Inhibition of Neisseria meningitidis alpha-1,4-galactosyltransferase at 25 to 100 uM using lactose as substrate preincubated for 10 mins in presence of UDP-Gal followed by substrate addition measured after 20 mins
Method in brief: (§1)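 LgtC pre-incubated 10 min at 30 °C with inhibitor (DMSO, 10% final) and UDP-Gal 28 µM in 13 mM HEPES pH 7.0 with MnCl2 5 mM, CIP 10 U/mL, lysozyme 1 mg/mL, 0.01% Triton; lactose 2 mM then added, 20 min at 30 °C; malachite green absorbance at 620 nm converted via UDP calibration; triplicate.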

[2] = test system: Neisseria meningitidis; experiment: Inhibition of Neisseria meningitidis alpha-1,4-galactosyltransferase at 25 to 50 uM using lactose as substrate preincubated for 10 mins in presence of UDP-Gal followed by substrate addition measured after 20 mins; method in brief: as §1
[3] = Binding affinity to L-cysteine assessed as covalent adduct formation at 0.06 mmol by 1H NMR analysis; conditions: TDE = time-dependent effect
Method in brief: (§2)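 Amino acid (0.06 mmol; cysteine in d6-DMSO, serine in D2O) added to inhibitor (0.06 mmol) in d6-DMSO in an NMR tube, mixed by shaking; 1H-NMR (400 MHz) recorded at 298 K at time points from 0-190 min to follow adduct formation.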

[4] = target: Intestinal-type alkaline phosphatase (Bos taurus) (UniProt P19111); experiment: Inhibition of calf intestinal alkaline […] at 0.1 to 100 uM using UDP as substrate after 20 mins by malachite green dye-based assay
[5] = test system: Neisseria meningitidis; experiment: Inhibition of Neisseria meningitidis alpha-1,4-galactosyltransferase assessed as enzyme activity at 100 uM using beta-lactose as substrate preincubated for 10 mins in presence of UDP-Gal donor followed by substrate addition incubated for 20 mins measured before diafiltration by colorimetric analysis (reference value: 84%)
Method in brief: (§3)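 DTT-activated LgtC pre-incubated with inhibitor (100 µM) or DMSO plus UDP-Gal 28 µM, 10 min at 30 °C; lactose 2 mM added, 20 min at 30 °C. Activity measured in samples taken before, and after diafiltration (10 kDa cut-off, 4 °C, two 50 min spins with one HEPES pH 7.0 wash), under standard conditions (2 mM lactose, 28 µM UDP-Gal, 20 min, 30 °C), malachite green readout.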

[6] = Inhibition of Neisseria meningitidis alpha-1,4-galactosyltransferase using lactose as substrate in presence of UDP-Gal measured after 20 min by malachite green dye-based assay
Method in brief: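 Recombinant LgtC, pre-activated with DTT (10 mM, 1:1, 30 min, 30 °C). Reaction contained MnCl2 5 mM, CIP 10 U/mL, lysozyme 1 mg/mL, Triton 0.01%, 13 mM HEPES pH 7.0, lactose 2 mM, inhibitor 0.1–100 µM (10% DMSO final), UDP-Gal 28 µM. No pre-incubation; 20 min at 30 °C. Released phosphate read by malachite green at 620 nm against a UDP calibration curve. Turnover adjusted to 20–50%. IC50 from sigmoidal fit of background-corrected % activity; at least triplicate.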

[7] = test system: Neisseria meningitidis; experiment: Binding affinity to Neisseria meningitidis alpha-1,4-galactosyltransferase assessed as covalent adduct formation at 100 uM after 20 mins by mass spectrometric analysis
Method in brief: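 LgtC stock without DTT activation, diluted in 13 mM HEPES pH 7.0, incubated with inhibitor (100 or 50 µM, added in DMSO; 10% final DMSO) for 20 min at 30 °C; samples injected directly for electrospray MS to detect protein-inhibitor adducts.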

[8] = Binding affinity to L-serine assessed as covalent adduct formation at 0.06 mmol by 1H NMR analysis; method in brief: as §2
[9] = Binding affinity to L-lysine assessed as adduct formation at 0.06 mmol by 1H NMR analysis
Method in brief: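 Lysine (0.06 mmol in D2O) mixed with inhibitor (0.06 mmol) in d6-DMSO in an NMR tube by shaking; 1H-NMR spectra at 400 MHz, 298 K, taken at time points over 0-190 min.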

[10] = test system: Neisseria meningitidis; experiment: Inhibition of Neisseria meningitidis alpha-1,4-galactosyltransferase at 0.1 to 100 uM using lactose as substrate after 20 mins in presence of UDP-Gal and measured in presence of varying acceptor concentration by malachite green dye-based assay
Method in brief: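 Activated LgtC with inhibitor (0.1-100 µM), UDP-Gal 28 µM, lactose varied 2-50 mM, MnCl2 5 mM, CIP 10 U/ml, lysozyme 1 mg/ml, 0.01% Triton in 13 mM HEPES pH 7.0, no pre-incubation; 20 min at 30 °C, donor turnover 20-50%; malachite green detection of UDP; triplicate.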

[11] = test system: Neisseria meningitidis; experiment: Competitive inhibition of Neisseria meningitidis alpha-1,4-galactosyltransferase at 1 to 5 uM using lactose as substrate measured after 20 mins in presence of fixed concentration of UDP-Gal donor and varying concentration of lactose acceptor by Dixon/Cornish-Bowden plot analysis
Method in brief: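 Acceptor kinetics using standard protocol without pre-incubation: DTT-activated LgtC, UDP-Gal fixed at 100 µM, inhibitor 1, 2, 3, 4, 5 µM, lactose 5, 15, 25 mM, with 5 mM MnCl2, CIP 10 U/ml, lysozyme 1 mg/ml, 0.01% Triton, 13 mM HEPES pH 7.0, 10% DMSO; 20 min at 30 °C, donor turnover <10%; UDP released read by malachite green.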

[12] = test system: Neisseria meningitidis; experiment: Inhibition of Neisseria meningitidis alpha-1,4-galactosyltransferase C246S mutant expressed in Escherichia coli BL21(DE3) at 100 uM using lactose as substrate in presence of UDP-Gal measured after 20 min by malachite green dye-based assay
Method in brief: (§4)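 Mutant LgtC (His-tag purified, Superdex 200), DTT-activated (10 mM, 1:1, 30 min, 30 °C), no pre-incubation with inhibitor. Final: 2 mM lactose, 28 µM UDP-Gal, 5 mM MnCl2, phosphatase CIP 10 U/mL, lysozyme 1 mg/mL, 0.01% Triton, 13 mM HEPES pH 7.0, 10% DMSO; 20 min, 30 °C. UDP read at 620 nm vs UDP calibration, background-corrected; triplicate.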

[13] = test system: Neisseria meningitidis; experiment: Inhibition of Neisseria meningitidis alpha-1,4-galactosyltransferase C246A mutant expressed in Escherichia coli BL21(DE3) at 100 uM using lactose as substrate in presence of UDP-Gal measured after 20 min by malachite green dye-based assay; method in brief: as §4
[14] = species: Bos taurus; experiment: Inhibition of bovine beta-1,4-galactosyltransferase at 100 uM using GLcNAc as substrate in presence of UDP-Gal measured after 20 mins by malachite green dye-based assay
[15] = target: T1, Galactoside alpha-(1,2)-fucosyltransferase 2 (Homo sapiens) (UniProt Q10981); experiment: Inhibition of human fucosyltransferase2 at 150 uM using alpha-lactose as substrate in presence of GDP-Fuc measured after 20 mins by malachite green dye-based assay
T1 sequence (whole entry): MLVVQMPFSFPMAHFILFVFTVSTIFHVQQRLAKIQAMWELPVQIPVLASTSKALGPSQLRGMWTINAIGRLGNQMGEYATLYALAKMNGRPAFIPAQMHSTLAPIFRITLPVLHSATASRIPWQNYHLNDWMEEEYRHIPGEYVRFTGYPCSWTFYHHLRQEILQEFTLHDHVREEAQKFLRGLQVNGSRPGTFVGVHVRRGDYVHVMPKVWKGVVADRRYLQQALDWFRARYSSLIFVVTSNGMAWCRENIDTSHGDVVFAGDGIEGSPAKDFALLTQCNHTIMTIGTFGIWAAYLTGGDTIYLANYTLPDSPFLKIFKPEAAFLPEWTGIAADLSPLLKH

[16] = test system: Pasteurella multocida; experiment: Inhibition of Pasteurella multocida alpha-2,3-sialyltransferase at 150 uM using beta-lactose as substrate in presence of CMP-Neu5Ac measured after 20 mins by malachite green dye-based assay
[17] = test system: Neisseria meningitidis; experiment: Inhibition of Neisseria meningitidis alpha-1,4-galactosyltransferase assessed as enzyme activity at 100 uM using beta-lactose as substrate in presence of UDP-Gal donor/lactose acceptor incubated for 20 mins measured after diafiltration by colorimetric analysis (reference value: 85 %); method in brief: as §3

Sequence of Intestinal-type alkaline phosphatase (Bos taurus) (P19111 20-506 limits assumed): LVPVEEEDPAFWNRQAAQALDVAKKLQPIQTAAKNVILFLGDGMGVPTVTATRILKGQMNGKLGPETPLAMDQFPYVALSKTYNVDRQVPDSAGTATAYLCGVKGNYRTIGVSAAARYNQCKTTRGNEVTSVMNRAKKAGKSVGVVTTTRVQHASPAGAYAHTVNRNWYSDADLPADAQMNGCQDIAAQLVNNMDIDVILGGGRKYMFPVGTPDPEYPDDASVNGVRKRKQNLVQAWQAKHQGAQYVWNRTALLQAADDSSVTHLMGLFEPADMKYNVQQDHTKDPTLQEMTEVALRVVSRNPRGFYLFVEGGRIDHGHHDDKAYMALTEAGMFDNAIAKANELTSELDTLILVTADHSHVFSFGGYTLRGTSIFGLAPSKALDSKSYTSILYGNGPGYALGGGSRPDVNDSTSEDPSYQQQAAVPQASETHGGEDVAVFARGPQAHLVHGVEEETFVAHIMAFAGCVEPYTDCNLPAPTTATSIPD

| inhibition [1] | inhibition [2] | SMILES | Activity [3] | inhibition [4] | inhibition [5] [%] | IC50 [6] [µM] | Activity [7] | Activity [8] | Activity [9] | inhibition [10] | inhibition [11] | inhibition [12] | inhibition [13] | inhibition [14] | inhibition [15] | inhibition [16] | inhibition [17] [%] |
| --- | --- | --- | --- | --- | --- | --- | --- | --- | --- | --- | --- | --- | --- | --- | --- | --- | --- |
| inactive | inactive | COc1ccc(/C=C2\SC(=S)N(c3ccccc3)C2=O)cc1Br | – | – | – | – | – | – | – | – | – | – | – | – | – | – | – |
| inactive | – | Cc1nn(-c2ccccc2)c(O)c1Cc1ccccc1C(F)(F)F | – | – | – | – | – | – | – | – | – | – | – | – | – | – | – |
| – | – | CC1=NN(c2ccccc2)C(=O)/C1=C\c1ccccc1C(F)(F)F | Tde | inactive | 30 | 27 | Active | inactive | inactive | inactive | Active | Active | inactive | inactive | inactive | inactive | 23 |
